Published values collected from several papers.
Cell line: MDA-MB-231
Observed: cell growth or viability

N.N.[Cl][Pt][Cl]
IC50 (24 h): 68.4 µM

CC(C)=CCc1c(O)cc2oc3cc(O)c(O)c(CC=C(C)C)c3c(=O)c2c1O
IC50 (48 h): 16.4 µM

O=C1[O][Pt]2([NH][C@@H]3CCCC[C@H]3[NH]2)[O]C1=O
IC50 (MTT; 96 h): 2.6 µM

CCC1(c2ccc(N)cc2)CCC(=O)NC1=O (stereo not shown)
IC50 (CCK-8; 48 h): > 50 µM

N.N.[Cl][Pt][Cl]
IC50 (SRB): 12.2 µM

CO[C@]1([C@@H]2CSC(=O)N2Cc2ccccc2)C[C@H]2C[C@@H](CC[C@H](C)/C=C\C=C\CC/C(C)=C\C(=O)O2)O1
IC50 (MTT; 72 h): 6.82 µM

Cn1c(CCCC(=O)O)nc2cc(N(CCCl)CCCl)ccc21
IC50 (MTT): 13.3 µM

C/C1=C/C(=O)O[C@@H]2C[C@@H](CC[C@H](C)/C=C\C=C\CC1)O[C@@](O)([C@@H]1CSC(=O)N1CO)C2
IC50 (MTT; 72 h): 2.99 µM

Cc1coc2c1c(=O)oc1c3ccccc3ccc21
IC50 (SRB; 72 h): 10.3 µg/mL

Nc1cc(Br)c(Br)cc1N
IC50 (72 h): 60 µM

CO[C@]1([C@@H]2CSC(=O)N2C(=O)c2ccccc2)C[C@H]2C[C@@H](CC[C@H](C)/C=C\C=C\CC/C(C)=C\C(=O)O2)O1
IC50 (MTT; 72 h): 4.48 µM

Nc1cc(Cl)c(Cl)cc1N
IC50 (72 h): 150 µM

C/C1=C/C(=O)O[C@@H]2C[C@@H](CC[C@H](C)/C=C\C=C\CC1)O[C@@](OC(=O)c1ccccc1)([C@@H]1CSC(=O)N1)C2
IC50 (MTT; 72 h): 5.05 µM
